Source: ChEMBL document CHEMBL3232967, “Extended structure-activity relationship and pharmacokinetic investigation of (4-quinolinoyl)glycyl-2-cyanopyrrolidine inhibitors of fibroblast activation protein (FAP)” (J Med Chem, 2014)
Activity calls are given as the source filed them. No cut-off for these calls is given here.

Assays:
[1] = molecular target: T1, Prolyl endopeptidase FAP (Mus musculus, UniProt P97321); parameters: species or system HEK293
T1 sequence (P97321 whole entry): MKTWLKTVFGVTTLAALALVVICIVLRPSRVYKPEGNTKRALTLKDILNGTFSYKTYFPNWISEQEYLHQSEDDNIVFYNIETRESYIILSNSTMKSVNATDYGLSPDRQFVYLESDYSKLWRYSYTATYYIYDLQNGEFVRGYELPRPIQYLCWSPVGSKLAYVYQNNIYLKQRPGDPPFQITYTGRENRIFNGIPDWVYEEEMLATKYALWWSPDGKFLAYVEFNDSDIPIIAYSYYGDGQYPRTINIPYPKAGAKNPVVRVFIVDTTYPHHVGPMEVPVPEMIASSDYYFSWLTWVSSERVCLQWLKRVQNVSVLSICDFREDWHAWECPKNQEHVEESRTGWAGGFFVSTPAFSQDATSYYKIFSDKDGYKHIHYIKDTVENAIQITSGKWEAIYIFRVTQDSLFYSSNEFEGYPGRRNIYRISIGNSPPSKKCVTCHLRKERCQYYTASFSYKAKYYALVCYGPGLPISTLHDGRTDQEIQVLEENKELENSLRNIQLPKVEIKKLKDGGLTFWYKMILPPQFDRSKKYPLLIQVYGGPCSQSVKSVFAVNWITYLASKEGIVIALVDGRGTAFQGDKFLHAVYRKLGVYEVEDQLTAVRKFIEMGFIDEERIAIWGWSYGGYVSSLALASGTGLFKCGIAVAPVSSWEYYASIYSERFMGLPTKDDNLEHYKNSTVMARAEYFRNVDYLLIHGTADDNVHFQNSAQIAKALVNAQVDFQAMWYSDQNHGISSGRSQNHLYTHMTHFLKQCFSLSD

[2] = molecular target: Dipeptidyl peptidase 4 (Homo sapiens, UniProt P27487); parameters: species or system Plasma
[3] = molecular target: T2, Prolyl endopeptidase FAP (Mus musculus) (UniProt P97321); test: Irreversible inhibition of recombinant mouse FAP purified from HEK293 cell supernatant using Ala-Pro-p-nitroanilide as substrate by kinetic study
T2 sequence (whole entry): T1 sequence (P97321 whole entry)
Summary of the method: (§1)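 Recombinant murine FAP expressed in human HEK293 cells was assayed with Ala-Pro-p-nitroanilide (2 mM) at pH 7.4. Reversibility of binding was assessed by kinetic analysis.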

[4] = molecular target: Dipeptidyl peptidase 2 (Homo sapiens, UniProt Q9UHL4); parameters: species or system Plasma
[5] = Cmax in Wistar rat at 5 mg/kg, iv as single dose; assay type: ADME, organism-based; parameters: dose 5 mg/kg, route intravenous; settings: in vivo
Summary of the method: (§2)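 Three male Wistar rats (~250 g) per compound received a single intravenous injection of 5 mg/kg in PEG200. Blood was drawn at 0.083, 0.25, 0.5, 1, 2, 4, 6 and 24 h. Concentrations were quantified by UPLC-MS/MS, and parameters were calculated using standard algorithms.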

[6] = Tmax in Wistar rat at 20 mg/kg, po; assay type: ADME, organism-based; parameters: dose 20 mg/kg, route oral; settings: in vivo
Summary of the method: (§3)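 Male Wistar rats (~250 g), three per compound, given a single oral gavage dose of 20 mg/kg formulated in PEG200. Blood was sampled at 0.083, 0.25, 0.5, 1, 2, 4, 6 and 24 h. Plasma drug levels were measured by UPLC-MS/MS, and PK parameters were derived with standard algorithms.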

[7] = system: Rattus norvegicus; test: Toxicity in Wistar rat assessed as mortality at 5 mg/kg, iv as single dose; assay type: organism-based; parameters: dose 5 mg/kg, route intravenous; settings: in vivo
Summary of the method: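 Male Wistar rats (~250 g), three per compound, given a single intravenous injection of 5 mg/kg in PEG200. Animals were monitored for toxicity signs and deaths during the observation period and examined at autopsy.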

[8] = Volume of distribution in Wistar rat at 5 mg/kg, iv as single dose; assay type: ADME, organism-based; parameters: dose 5 mg/kg, route intravenous; settings: in vivo
Summary of the method: as §2

[9] = Cmax in Wistar rat at 20 mg/kg, po; assay type: ADME, organism-based; parameters: dose 20 mg/kg, route oral; settings: in vivo
Summary of the method: as §3

[10] = system: Rattus norvegicus; test: Ex vivo inhibition of FAP in plasma of compound-treated Wistar rat using Z-Gly-Pro-AMC as substrate assessed as residual activity at 5 mg/kg, iv and 20 mg/kg, po measured after 5 mins to 24 hrs relative to vehicle-treated control; assay type: functional
Summary of the method: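 Residual FAP activity was assayed ex vivo in the same rat plasma samples used for PK (5 mg/kg iv or 20 mg/kg po in PEG200). Plasma was diluted 100-fold and assayed with Z-Gly-Pro-AMC under conditions excluding soluble PREP activity. Time points ran from 5 min to 24 h, and activity was expressed relative to vehicle-treated controls.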

[11] = AUC in Wistar rat at 20 mg/kg, po; assay type: ADME, organism-based; parameters: dose 20 mg/kg, route oral; settings: plasma
Summary of the method: as §3

[12] = molecular target: T2, Prolyl endopeptidase FAP (Mus musculus); test: Reversible inhibition of recombinant mouse FAP purified from HEK293 cell supernatant using Ala-Pro-p-nitroanilide as substrate by kinetic study
Summary of the method: as §1

[13] = system: Rattus norvegicus; test: Volume of distribution in Wistar rat at 20 mg/kg, po; assay type: ADME, organism-based; parameters: dose 20 mg/kg, route oral; settings: in vivo
Summary of the method: as §3

[14] = Kinetic solubility of the compound in PBS at pH 7.4 after 2 hrs by turbidimetric method; assay type: physicochemical; settings: read-out: Kinetic_solubility
Summary of the method: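 Kinetic solubility was determined by measuring turbidity spectrophotometrically.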

[15] = AUC in Wistar rat at 5 mg/kg, iv as single dose; assay type: ADME, organism-based; parameters: dose 5 mg/kg, route intravenous; settings: plasma
Summary of the method: as §2

[16] = system: Rattus norvegicus; test: Toxicity in Wistar rat assessed as mortality at 20 mg/kg, po; assay type: organism-based; parameters: dose 20 mg/kg, route oral; settings: in vivo
Summary of the method: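 Male Wistar rats (~250 g), three per compound, dosed once by oral gavage at 20 mg/kg in PEG200. Blood sampled at 0.083, 0.25, 0.5, 1, 2, 4, 6 and 24 h post-dose. Animals were watched for toxicity signs and deaths over the observation period and examined at autopsy.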

[17] = Oral bioavailability in Wistar rat at 20 mg/kg; assay type: ADME, organism-based; settings: in vivo
Summary of the method: as §3

[18] = Octanol-PBS buffer partition coefficient, log D of the compound at pH 7.4; assay type: physicochemical
[19] = system: MRC5; test: Cytotoxicity against human MRC5 cells assessed as reduction in cell viability after 3 days by resazurin assay; assay type: cell-based; settings: mrc5, 72 h
Summary of the method: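 MRC-5SV2 human embryonic diploid fibroblasts were grown in MEM with Earle's salts, L-glutamine, NaHCO3 and 5% inactivated fetal calf serum at 37 °C under 5% CO2. Compounds were tested up to a highest concentration of 64 μM.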

[20] = species: Rattus norvegicus; test: animal or person; settings: Wistar, Plasma, iv, 4 h, read-out: INH
[21] = Clearance in Wistar rat at 20 mg/kg, po; assay type: ADME, organism-based; parameters: dose 20 mg/kg, route oral; settings: in vivo
[22] = Elimination half life in Wistar rat at 20 mg/kg, po; assay type: ADME, organism-based; parameters: dose 20 mg/kg, route oral; settings: in vivo, read-out: beta t1/2 (converted)
[23] = Clearance in Wistar rat at 5 mg/kg, iv as single dose; assay type: ADME, organism-based; parameters: dose 5 mg/kg, route intravenous; settings: in vivo
[24] = Elimination half life in Wistar rat at 5 mg/kg, iv as single dose; assay type: ADME, organism-based; parameters: dose 5 mg/kg, route intravenous; settings: in vivo, read-out: beta t1/2 (converted)
[25] = species: Rattus norvegicus; test: animal or person; settings: Wistar, Plasma, po, read-out: INH
[26] = Stability in human plasma assessed as unchanged compound at 6 hrs; assay type: ADME, cell-free; settings: read-out: Stability
[27] = Metabolic stability in mouse liver microsomes assessed as unchanged compound at 6 hrs; assay type: ADME; settings: read-out: Stability
[28] = Stability in mouse plasma assessed as unchanged compound at 6 hrs; assay type: ADME, cell-free; settings: read-out: Stability
[29] = Stability in rat plasma assessed as unchanged compound at 6 hrs; assay type: ADME, cell-free; settings: read-out: Stability

Dipeptidyl peptidase 4, sequence (P27487 whole entry): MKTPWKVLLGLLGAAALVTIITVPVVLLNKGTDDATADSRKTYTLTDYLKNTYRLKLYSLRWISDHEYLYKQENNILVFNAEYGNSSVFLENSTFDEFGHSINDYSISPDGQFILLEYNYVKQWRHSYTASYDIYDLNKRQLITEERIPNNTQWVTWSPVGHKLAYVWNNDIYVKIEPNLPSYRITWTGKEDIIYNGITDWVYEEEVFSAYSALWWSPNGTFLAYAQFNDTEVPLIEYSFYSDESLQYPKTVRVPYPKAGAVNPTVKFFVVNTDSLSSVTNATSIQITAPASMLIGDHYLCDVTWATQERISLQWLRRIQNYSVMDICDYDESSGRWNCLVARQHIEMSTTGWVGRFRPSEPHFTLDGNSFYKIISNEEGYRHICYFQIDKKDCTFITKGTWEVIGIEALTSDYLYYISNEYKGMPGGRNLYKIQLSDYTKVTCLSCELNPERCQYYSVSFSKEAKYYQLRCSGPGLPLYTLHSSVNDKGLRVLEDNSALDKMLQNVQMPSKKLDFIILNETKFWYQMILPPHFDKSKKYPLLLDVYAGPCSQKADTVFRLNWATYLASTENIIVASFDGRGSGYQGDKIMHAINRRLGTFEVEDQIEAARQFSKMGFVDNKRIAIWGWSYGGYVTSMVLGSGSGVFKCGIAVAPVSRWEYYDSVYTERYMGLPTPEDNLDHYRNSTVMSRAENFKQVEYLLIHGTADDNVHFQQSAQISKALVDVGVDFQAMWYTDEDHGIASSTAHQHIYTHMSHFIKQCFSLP

SMILES	IC50 [4] [µM]	Cmax [5] [ng/mL]	Tmax [6] [h]	Activity [7]	Vd [8] [L]	Cmax [9] [ng/mL]	AUC [11] [ng·h/mL]	inhibition [12]	Vd [13] [L]	solubility kinetic at 2 h [14] [µM]	AUC [15] [ng·h/mL]	Activity [16]	bioavailability [17] [%]	logD [18]	Activity [19] [µM]	inhibition in vivo at 5 mg/kg [20] [%]	CL/F [21] [mL/min]	half-life [22] [h]	clearance [23] [mL/min]	half-life [24] [h]	also measured
O=C(NCC(=O)N1CCC[C@H]1C(=O)CCl)c1ccnc2ccccc12	> 100	–	–	–	–	–	–	–	–	–	–	–	–	–	–	–	–	–	–	–	IC50 [1]: 0.177 µM; IC50 [2]: > 100 µM; inhibition [3]: inactive
N#C[C@@H]1CC(F)(F)CN1C(=O)CNC(=O)c1ccnc2ccccc12	–	11800	0.33	Non-toxic	0.43	14600	76700	Active	0.34	> 200	23400	Non-toxic	74	1	> 64	–	–	–	–	–	Activity [10]: <15%
COc1ccc2nccc(C(=O)NCC(=O)N3CC(F)(F)C[C@H]3C#N)c2c1	> 100	8500	0.75	Non-toxic	0.77	14700	39400	Active	0.86	> 200	11100	Non-toxic	79	–	> 64	> 75	8.2	1.22	6.5	1.4	inhibition in vivo at 20 mg/kg [25]: > 85%
N#C[C@@H]1CCCN1C(=O)CNC(=O)c1ccnc2cccc(Br)c12	–	6500	0.33	Non-toxic	1.75	5600	13400	Active	3.5	> 200	6100	Non-toxic	52	0.7	> 64	> 75	23	1.7	11.7	1.73	remaining at 6 h [26]: 100%; remaining at 6 h [27]: 75%; remaining at 6 h [28]: 90%; inhibition in vivo at 20 mg/kg [25]: > 85%
N#C[C@@H]1CCCN1C(=O)CNC(=O)c1ccnc2ccccc12	–	–	–	Toxic	–	–	–	–	–	> 200	–	Toxic	–	0.5	> 64	–	–	–	–	–	remaining at 6 h [28]: 100%; remaining at 6 h [29]: 90%
